Reference: ChEMBL document CHEMBL1126553, “Antioxidant and neutrophil-inhibiting properties of new 2-O-methyl-6-(alkylthio)ascorbic acid derivatives” (J Med Chem, 1993)
Blank lines part the entries; values can stand above or below the molecule they belong to. The source made the active and inactive calls. The rule behind the calls is not given here.

Experiments:
[1] = Dissociation constant in aqueous solution; assay type: physicochemical
[2] = species on record: Homo sapiens; assay: Tested for inhibition of fMLP induced secretion of lysozyme from human neutrophil cells; Did not influence or inactive; assay type: functional, cell-based
[3] = species on record: Homo sapiens; assay: Inhibitory effect on superoxide anion formation of fMLP-stimulated neutrophils at 1 uM by cytochrome c assay; assay type: functional
[4] = species on record: Homo sapiens; assay: Inhibitory effect on superoxide anion formation of fMLP-stimulated neutrophils at 1 uM by cytochrome c assay; Did not inhibit or weakly inhibited; assay type: functional
[5] = species on record: Homo sapiens; assay: Inhibition of fMLP-induced oxidative burst in a cell density of 2 x 10 e 6 cells/mL; assay type: functional, cell-based
[6] = species on record: Homo sapiens; assay: Inhibition of fMLP-induced oxidative burst in a cell density of 5 x 10 e 5 cells/mL; assay type: functional, cell-based
[7] = species on record: Homo sapiens; assay: Inhibition of fMLP-induced secretion of beta-glucurodinase (azurophilic granules); assay type: functional
How it was run: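 Neutrophils at 5 × 10⁶/mL were primed with 5 μg/mL cytochalasin B (4 min, 37 °C), given compound in 0.1% DMSO for 3 min, then 100 nM fMLP for 15 min. Stopped on ice and pelleted. Supernatant β-glucuronidase was assayed with 4-methylumbelliferyl-β-D-glucuronide, pH 4.0, 15 min at 37 °C; fluorescence ex 365/em 460 nm. n = 3.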

[8] = species on record: Homo sapiens; assay: Inhibition of fMLP-induced secretion of lysozyme (azurophilic and specific granules); assay type: functional
[9] = species on record: Homo sapiens; assay: Inhibition of fMLP-stimulated superoxide production in a cell density of 5 x 10 e 6 cells/mL; assay type: functional, cell-based
[10] = species on record: Homo sapiens; assay: Maximum Inhibition of fMLP-stimulated superoxide production in a cell density of 5 x 10 e 6 cells/mL; assay type: functional
[11] = species on record: Homo sapiens; assay: Maximum inhibition of MLP-induced oxidative burst in a cell density of 2 x 10 e 6 cells/mL; assay type: functional
[12] = species on record: Rattus norvegicus; assay: Inhibition of Fe(2+)/ADP-induced lipid peroxidation of rat liver microsomes; assay type: functional
How it was run: (§1)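 Wistar rat liver microsomes (1 mg/mL) in 50 mM potassium phosphate, pH 7.2, with 50 μM ADP and 5 μM […]. Compound or DMSO was preincubated at 25 °C (5 min per methods; legend says 3 min). Peroxidation was started with 1 mM NADPH. After 15 min, malondialdehyde was measured by thiobarbituric acid at 532 nm. Mean ± SEM, n = 3.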

[13] = Dissociation constant in aqueous system; assay type: physicochemical
[14] = species on record: Rattus norvegicus; assay: Tested for inhibition of lipid peroxidation in rat liver microsomes; assay type: functional; how it was run: as §1

pKa [1]: 7.7
SMILES: CCCCCCCCCCCCCCCCSCC(O)C1OC(=O)C(O)=C1OC (stereo not drawn)
inhibition [2]: inactive

SMILES: CCCCCCCCCCCCCCCCCCSCC(O)C1OC(O)=C(OC)C1=O (stereo not drawn)
inhibition at 1 µM [3]: 40%

SMILES: COC1=C(O)OC(C(O)CSc2ccccc2)C1=O (stereo not drawn)
inhibition [4]: Did not inhibit or weakly inhibited

SMILES: CCCCCCCCSCC(O)C1OC(O)=C(OC)C1=O (stereo not drawn)
inhibition [4]: Did not inhibit or weakly inhibited

SMILES: CCCCCCCCCCCCCCCCSCC(O)C1OC(=O)C(OC)=C1OC (stereo not drawn)
inhibition [4]: Did not inhibit or weakly inhibited

IC50 [5]: 1250 nM | IC50 [6]: 600 nM | IC50 [7]: 7000 nM | IC50 [8]: 2500 nM | IC50 [9]: 3700 nM | IC50 [12]: 2000 nM | pKa [13]: 3.32
SMILES: CCCCCCCCCCCCCCCCSCC(O)C1OC(O)=C(OC)C1=O (stereo not drawn)
Max inhibition concentration [10]: 10 µM | Max inhibition concentration [11]: 5 µM | inhibition at 1 µM [3]: 80%

IC50 [14]: 2500 nM
SMILES: CCCCCCCCCCCCSCC(O)C1OC(O)=C(OC)C1=O (stereo not drawn)
inhibition [4]: Did not inhibit or weakly inhibited
